According to ChEMBL document CHEMBL5108061, “Lectin-Targeted Prodrugs Activated by Pseudomonas aeruginosa for Self-Destructive Antibiotic Release” (J Med Chem, 2022):
In brackets after ≈: the same amount, converted by molar mass.

Tests used:
[1] = Stability of compound in human blood plasma spiked with Pseudomonas aeruginosa PA14 matrix assessed as hydrolysis of prodrug and measured upto 3 hrs by HPLC-MS/MS analysis; type: ADME, cell-free
Elastase = Elastase (Pseudomonas aeruginosa (strain ATCC 15692 / PAO1 / 1C / PRS 101 / LMG12228), UniProt P14756); assay: Prodrug activation assessed as LasB-mediated drug release in Pseudomonas aeruginosa PA14 cell supernatant in presence of human blood plasma and measured for 3 hrs by HPLC-MS analysis; type: cell-free
Elastase, sequence (P14756 whole entry): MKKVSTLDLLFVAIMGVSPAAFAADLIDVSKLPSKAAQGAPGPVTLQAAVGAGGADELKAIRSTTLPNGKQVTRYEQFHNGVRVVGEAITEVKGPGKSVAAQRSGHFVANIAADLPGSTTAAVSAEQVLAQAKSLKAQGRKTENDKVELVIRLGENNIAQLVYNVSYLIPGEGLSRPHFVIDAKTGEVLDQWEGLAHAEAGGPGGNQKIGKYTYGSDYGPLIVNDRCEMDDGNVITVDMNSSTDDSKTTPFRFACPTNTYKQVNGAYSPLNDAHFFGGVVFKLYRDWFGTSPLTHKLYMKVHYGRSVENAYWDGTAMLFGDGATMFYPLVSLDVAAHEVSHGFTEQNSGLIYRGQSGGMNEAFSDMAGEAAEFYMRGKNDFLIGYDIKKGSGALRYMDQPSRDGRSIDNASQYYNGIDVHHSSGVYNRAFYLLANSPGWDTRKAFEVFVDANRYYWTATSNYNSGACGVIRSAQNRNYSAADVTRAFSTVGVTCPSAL

Pseudomonas aeruginosa [2] = assay: (§1) Antibacterial activity against Pseudomonas aeruginosa PA14 assessed inhibition of bacterial growth preincubated for 3 hrs in matrix containing human blood plasma spiked with Pseudomonas aeruginosa cell culture supernatant in PBS buffer followed by overnight grown bacterial culture addition incubated for 18 to 20 hrs by broth microdilution method; type: functional
Outline: (§2)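 Prodrug serial dilutions in PBS/20% DMSO (1 mM to 1.9 μM) were diluted about 1:20 into matrix. Matrices: plasma 5 mL + PA14 LB-culture sterile filtrate 1 mL + PBS 4 mL; filtrate 1 mL + PBS 9 mL; PBS alone; plasma 5 mL + LB 1 mL + PBS 4 mL. Preincubation was 3 h at 37 °C, or <10 min at room temperature.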

Pseudomonas aeruginosa [3] = assay: as §1, with “10 mins” for “3 hrs”, “fresh LB medium” for “Pseudomonas aeruginosa cell culture supernatant”, “PBS” for “PBS buffer”; type: functional; outline: as §2
Pseudomonas aeruginosa [4] = assay: as §1, with “10 mins” for “3 hrs”; type: functional; outline: as §2
Pseudomonas aeruginosa [5] = assay: (§3) Antibacterial activity against Pseudomonas aeruginosa PA14 assessed inhibition of bacterial growth preincubated for 3 hrs in PBS buffer followed by overnight grown bacterial culture addition incubated for 18 to 20 hrs by broth microdilution method; type: functional; conditions: time 21-23 hrs; outline: as §2
Pseudomonas aeruginosa [6] = assay: as §1, with “fresh LB medium” for “Pseudomonas aeruginosa cell culture supernatant”, “PBS” for “PBS buffer”; type: functional; conditions: time 21-23 hrs; outline: as §2
Pseudomonas aeruginosa [7] = assay: as §1, with “containing 50%” for “containing”, “and 10%” for “spiked with”, “PBS” for “PBS buffer”; type: functional; conditions: time 21-23 hrs; outline: as §2
[8] = molecular target: T1, PA-I galactophilic lectin (Pseudomonas aeruginosa (strain ATCC 15692 / PAO1 / 1C / PRS 101 / LMG12228), UniProt Q05097); assay: Competitive binding affinity to recombinant Pseudomonas aeruginosa LecA expressed in Escherichia coli BL21(DE3) incubated for 30 to 60 mins by fluorescent polarization assay
T1 sequence (Q05097 whole entry): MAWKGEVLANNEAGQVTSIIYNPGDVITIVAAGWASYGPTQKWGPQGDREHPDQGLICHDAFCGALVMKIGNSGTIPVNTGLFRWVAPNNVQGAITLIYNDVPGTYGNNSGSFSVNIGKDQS
Outline: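 Recombinant LecA (E. coli BL21(DE3), galactosyl-sepharose purified) at 40 μM with 20 nM fluorescein-galactoside reporter in TBS/Ca pH 7.4; compounds serially diluted with 30% DMSO co-solvent, technical triplicates; 30–60 min at 22 °C; fluorescence polarization (ex 485/em 535); four-parameter fit with plateaus fixed by pNP-β-D-Gal control; ≥3 independent experiments.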

Pseudomonas aeruginosa [9] = assay: Antibacterial activity against Pseudomonas aeruginosa PA14 assessed inhibition of bacterial growth preincubated for 10 mins in PBS buffer followed by overnight grown bacterial culture addition incubated for 18 to 20 hrs by broth microdilution method; type: functional; outline: as §2
Pseudomonas aeruginosa [10] = assay: as §3, with “3 hrs in matrix containing Pseudomonas aeruginosa cell culture supernatant in PBS” for “3 hrs in PBS”; type: functional; conditions: time 21-23 hrs; outline: as §2
[11] = Protein binding in human plasma at 1 uM incubated for incubated for 2 hrs by HPLC-MS/MS analysis; type: ADME, cell-free
Outline: (§4)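 Rapid equilibrium dialysis; compound at 1 μM final in pooled CD-1 mouse plasma or pooled mixed-gender human plasma, dialysed against buffer; naproxen as high-binding control.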

[12] = Stability in human plasma assessed as half life at 1 uM and measured upto 240 mins by HPLC-MS/MS analysis; type: ADME, cell-free; conditions: 4 h
Outline: (§5)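 Compound at 1 μM final in prewarmed mouse or human plasma (pH 7.4), 37 °C, sampled at 0–240 min; extracted with acetonitrile containing caffeine internal standard; HPLC-MS/MS, peak area normalized to internal standard and time 0; procaine and procainamide controls; ≥3 independent repeats.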

[13] = Drug uptake in human A549 cells assessed as intracellular accumulation at 10 ug/ml incubated for 15 to 60 mins by HPLC-MS/MS analysis; type: ADME, cell-based; conditions: time 15-60 min, dose 10 µg/ml
Outline: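 A549 cells grown to 95% confluence in DMEM/10% FCS, exposed to 10 μg/mL compound for 15, 30 and 60 min at 37 °C; washed twice with PBS, lysed in MeOH; medium, washes and extracts extracted with MeOH containing caffeine internal standard and quantified by HPLC-MS/MS against calibration/QC samples; technical duplicates, two biological replicates.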

[14] = molecular target: Fucose-binding lectin PA-IIL (Pseudomonas aeruginosa (strain ATCC 15692 / DSM 22644 / CIP 104116 / JCM14847 / LMG 12228 / 1C / PRS 101 / PAO1), UniProt Q9HYN5); assay: Competitive binding affinity to recombinant Pseudomonas aeruginosa PAO1 LecB expressed in Escherichia coli BL21(DE3) incubated for 4 to 8 hrs by fluorescent polarization assay
Fucose-binding lectin PA-IIL, sequence (Q9HYN5 whole entry): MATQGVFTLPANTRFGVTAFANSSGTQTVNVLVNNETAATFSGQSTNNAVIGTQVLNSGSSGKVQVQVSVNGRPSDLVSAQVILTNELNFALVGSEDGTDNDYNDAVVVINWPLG

A549 = assay: Cytotoxicity against human A549 cells assessed as reduction in cell viability incubated for 24 hrs by MTT assay
[15] = Protein binding in CD-1 mouse plasma at 1 uM incubated for incubated for 2 hrs by HPLC-MS/MS analysis; type: ADME, cell-free; outline: as §4
[16] = Stability in mouse plasma assessed as half life at 1 uM and measured upto 240 mins by HPLC-MS/MS analysis; type: ADME, cell-free; conditions: 4 h; outline: as §5
Pseudomonas aeruginosa [17] = assay: Antibacterial activity against Pseudomonas aeruginosa PA14 assessed inhibition of bacterial growth incubated for 18 to 20 hrs by broth microdilution method; type: functional; conditions: time 18-20 hrs
Outline: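 Broth microdilution per EUCAST in Müller-Hinton broth II, no matrix preincubation. […] Inoculum from overnight LB-agar colonies adjusted to OD600 0.08–0.13, diluted 1:100, final 5 × 10^5 cfu/mL.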

SMILES | Stability [1] | Drug metabolism (Elastase) | MIC (Pseudomonas aeruginosa [2]) | MIC (Pseudomonas aeruginosa [3]) | MIC (Pseudomonas aeruginosa [4]) | MIC (Pseudomonas aeruginosa [5]) | MIC (Pseudomonas aeruginosa [6]) | MIC (Pseudomonas aeruginosa [7]) | IC50 [8] | MIC (Pseudomonas aeruginosa [9]) | MIC (Pseudomonas aeruginosa [10]) | PPB [11] | t1/2 [12] | Drug uptake [13] | IC50 [14] | IC50 (A549) | PPB [15] | t1/2 [16] | MIC (Pseudomonas aeruginosa [17])
CC(C)C[C@H](NC(=O)CNC(=O)[C@H](C)NC(=O)c1ccc(S[C@@H]2O[C@H](CO)[C@H](O)[C@H](O)[C@H]2O)cc1)C(=O)N[C@@H](C)C(=O)NC[C@@H]1CCN(c2cc3c(cc2F)c(=O)c(C(=O)O)cn3C2CC2)C1 | Stable | Metabolite_Detected | 1.56 µM (≈ 1.49 µg/mL) | > 25 µM | 3.13 µM (≈ 2.99 µg/mL) | > 25 µM | 12.5 µM (≈ 12 µg/mL) | 1.56 µM (≈ 1.49 µg/mL) | 28 µM | > 25 µM | 1.56 µM (≈ 1.49 µg/mL) | – | – | – | – | – | – | – | –
CC(C)C[C@H](NC(=O)CNC(=O)[C@H](C)NC(=O)c1ccc(S(=O)(=O)NC[C@H]2O[C@@H](C)[C@@H](O)[C@@H](O)[C@@H]2O)cc1)C(=O)N[C@@H](C)C(=O)N[C@H]1CCN(c2cc3c(cc2F)c(=O)c(C(=O)O)cn3C2CC2)C1 | Stable | Metabolite_Detected | 1.56 µM (≈ 1.54 µg/mL) | ≥ 25 µM | 0.78 µM (≈ 0.77 µg/mL) | > 25 µM | 0.78 µM (≈ 0.77 µg/mL) | 0.1 µM (≈ 0.0987 µg/mL) | – | > 25 µM | 0.39 µM (≈ 0.385 µg/mL) | 51.1% | 2.25 h | 55 ng/mL | 3.59 µM | > 50 µM | 30.1% | 1.23 h | –
O=C(O)c1cn(C2CC2)c2cc(N3CCNCC3)c(F)cc2c1=O [CIPROFLOXACIN] | – | – | – | 0.156 µM (≈ 0.0517 µg/mL) | 0.25 µM (≈ 0.0828 µg/mL) | 0.125 µM (≈ 0.0414 µg/mL) | 0.156 µM (≈ 0.0517 µg/mL) | 0.156 µM (≈ 0.0517 µg/mL) | – | 0.125 µM (≈ 0.0414 µg/mL) | – | – | – | – | – | – | – | – | 0.125 µM (≈ 0.0414 µg/mL)
CC(C)C[C@H](NC(=O)CNC(=O)[C@H](C)NC(=O)c1ccc(S[C@@H]2O[C@H](CO)[C@H](O)[C@H](O)[C@H]2O)cc1)C(=O)N[C@@H](C)C(=O)N1CCN(c2cc3c(cc2F)c(=O)c(C(=O)O)cn3C2CC2)CC1 | Stable | Metabolite_Notdetected | ≥ 25 µM | > 25 µM | ≥ 25 µM | > 25 µM | ≥ 25 µM | ≥ 25 µM | 31.7 µM | > 25 µM | ≥ 25 µM | – | – | – | – | – | – | – | –
NC[C@@H]1CCN(c2cc3c(cc2F)c(=O)c(C(=O)O)cn3C2CC2)C1 | – | – | – | – | – | – | – | – | – | – | – | – | – | – | – | – | – | – | 0.29 µM (≈ 0.1 µg/mL)
CC(C)C[C@H](NC(=O)CNC(=O)[C@H](C)NC(=O)c1ccc(S[C@@H]2O[C@H](CO)[C@H](O)[C@H](O)[C@H]2O)cc1)C(=O)N[C@@H](C)C(=O)N[C@H]1CCN(c2cc3c(cc2F)c(=O)c(C(=O)O)cn3C2CC2)C1 | Stable | Metabolite_Detected | 0.78 µM (≈ 0.735 µg/mL) | ≥ 25 µM | 0.195 µM (≈ 0.184 µg/mL) | > 25 µM | 0.78 µM (≈ 0.735 µg/mL) | 0.1 µM (≈ 0.0942 µg/mL) | 29.8 µM | > 25 µM | 0.195 µM (≈ 0.184 µg/mL) | 97.2% | > 4 h | – | – | 21.7 µM | 74% | > 4 h | –
